Calls of active or inactive are those of the source. The calls are words filed in the database; no cut-off is given here. Where a SMILES comes first, the peptide text is derived from it. [ ]: non-standard residue; d: D form. Phe(3-F) = N[C@@H](Cc1cccc(F)c1)C(=O)O; Arg(Me) = CNC(=N)NCCC[C@H](N)C(=O)O; Aib = CC(C)(N)C(=O)O; azaGly = NNC(=O)O
How the values were obtained:
[1] = Solubility of the compound in water at 20 mg/ml; format: physicochemical; details: buffer
[2] = system: Rattus norvegicus; test: Inhibition of testosterone levels in CD(SD) rat assessed as plasma testosterone level <0.04 ng/ml at 0.03 nmol/hr, sc administered continuously for 6 days through alzet osmotic pump measured after 6 days by radio-immunoassay; format: functional, organism-based
[3] = target: KiSS-1 receptor (Homo sapiens, UniProt Q969F8); test: Agonist activity at human KISS1R expressed in CHO/dhfr cells assessed as increase in intracellular Ca2+ levels measured for 180 secs by Fluo 3-AM dye based FLIPR assay; format: functional, cell-based
Method in brief: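 CHO cells expressing human KISS1R; FLIPR recording of ligand-induced [Ca2+]i rise over time. Maximum response taken and expressed as percent of the response to a maximal concentration of metastin(45-54). EC50 = concentration giving half-maximal mobilization, from nonlinear regression of smoothed data. Reported as ratio to the metastin(45-54) EC50.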

[4] = target: KiSS-1 receptor (Rattus norvegicus, UniProt Q924U1); test: Agonist activity at rat KISS1R expressed in CHO/dhfr cells assessed as increase in intracellular Ca2+ levels measured for 180 secs by Fluo 3-AM dye based FLIPR assay; format: functional, cell-based
[5] = system: Rattus norvegicus; test: Inhibition of testosterone levels in CD(SD) rat assessed as plasma testosterone level <0.04 ng/ml at 0.1 nmol/hr, sc administered continuously for 6 days through alzet osmotic pump measured after 6 days by radio-immunoassay; format: functional, organism-based
[6] = system: Rattus norvegicus; test: Inhibition of testosterone levels in Crl:CD(SD) rat plasma assessed as plasma testosterone level <0.04 ng/ml at 30 pmol/hr, sc administered as continuous dosing through alzet osmotic pump for 1 week by radio-immunoassay; format: functional, organism-based
Method in brief: (§1)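 Peptide dissolved in 50% DMSO at 3, 10, 30 or 100 µM, loaded into ALZET osmotic pumps for 3 to 100 pmol/h. Pumps implanted sc in 5 Crl:CD(SD) male rats. Plasma testosterone measured by RIA after 1 or 4 weeks. Values below the 0.04 ng/mL detection limit were treated as 0.04. Count of rats below the limit.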

[7] = system: Rattus norvegicus; test: Inhibition of testosterone levels in Crl:CD(SD) rat plasma assessed as plasma testosterone level <0.04 ng/ml at 100 pmol/hr, sc administered as continuous dosing through alzet osmotic pump for 4 weeks by radioimmunoassay; format: functional, organism-based; method in brief: as §1
[8] = system: Rattus norvegicus; test: Inhibition of testosterone levels in Crl:CD(SD) rat plasma assessed as plasma testosterone level <0.04 ng/ml at 100 pmol/hr, sc administered as continuous dosing through alzet osmotic pump for 1 week by radioimmunoassay; format: functional, organism-based; method in brief: as §1
[9] = Conformational changes of the compound in distilled water assessed as decrease in beta-sheet content at 0.1 mg/ml by preliminary circular dichroism analysis; parameters: scale not given: the % may be the effect or the level left
[10] = Cmax in Sprague-Dawley rat plasma at 1 mg/kg, sc by LC/MS analysis; format: ADME, organism-based; parameters: dose 1 mg/kg, route subcutaneous
Method in brief: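 Single subcutaneous 1 mg/kg dose to SD rats (n=3 per group). Plasma drawn at 5, 10, 15, 30 min and 1, 2, 4, 8, 24 h. Proteins removed with 0.2% formic acid/methanol (1:4, v/v) plus acetonitrile, centrifuged, supernatant diluted in 0.4% aqueous formic acid, then measured by LC/MS. Noncompartmental analysis per rat, mean ± SD.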

[11] = Inhibition of testosterone levels in sc dosed Crl:CD(SD) rat plasma assessed as compound dosing causing plasma testosterone level <0.04 ng/ml in all tested animals administered as continuous dosing through alzet osmotic pump for 1 to 4 weeks by radio-immunoassay; format: functional

KiSS-1 receptor (Rattus norvegicus, UniProt Q924U1), sequence (Q924U1 whole entry): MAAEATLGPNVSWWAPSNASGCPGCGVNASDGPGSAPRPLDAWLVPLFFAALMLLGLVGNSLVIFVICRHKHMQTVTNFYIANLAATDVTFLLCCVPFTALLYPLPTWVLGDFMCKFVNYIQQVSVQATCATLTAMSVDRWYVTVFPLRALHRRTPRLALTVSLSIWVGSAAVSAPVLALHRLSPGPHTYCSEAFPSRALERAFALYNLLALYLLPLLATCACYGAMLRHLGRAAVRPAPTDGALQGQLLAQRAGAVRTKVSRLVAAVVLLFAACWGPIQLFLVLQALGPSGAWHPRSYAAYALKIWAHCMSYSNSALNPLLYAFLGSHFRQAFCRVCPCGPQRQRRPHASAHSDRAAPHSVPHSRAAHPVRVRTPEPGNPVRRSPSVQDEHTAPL
KiSS-1 receptor (Homo sapiens, UniProt Q969F8), sequence (Q969F8 whole entry): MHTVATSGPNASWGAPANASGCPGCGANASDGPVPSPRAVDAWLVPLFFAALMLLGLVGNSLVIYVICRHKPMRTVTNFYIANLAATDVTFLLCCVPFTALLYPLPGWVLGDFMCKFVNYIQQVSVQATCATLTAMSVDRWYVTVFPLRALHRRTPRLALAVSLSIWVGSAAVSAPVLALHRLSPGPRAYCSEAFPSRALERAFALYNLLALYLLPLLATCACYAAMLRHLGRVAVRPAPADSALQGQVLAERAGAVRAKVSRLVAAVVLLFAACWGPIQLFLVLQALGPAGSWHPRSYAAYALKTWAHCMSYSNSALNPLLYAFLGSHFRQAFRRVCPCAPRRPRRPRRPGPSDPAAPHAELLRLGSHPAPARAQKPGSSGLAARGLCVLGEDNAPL

Row | solubility [1] | EC50 [3] [nM] | EC50 [4] [nM] | Cmax [10] [ng/mL] | SMILES | inhibition [2] | inhibition [5] | inhibition [6] | inhibition [7] | inhibition [8] | Activity [9] [%] | MED [11] [pmol/h]
1 | Soluble | 2.4 | 17 |  | CNC(=N)NCCC[C@H](NC(=O)[C@H](CC(C)C)NC(=O)NNC(=O)[C@H](Cc1ccccc1)NC(=O)[C@@H](NC(=O)[C@H](CC(N)=O)NC(=O)C(C)(C)NC(=O)[C@@H](Cc1ccc(O)cc1)NC(C)=O)[C@@H](C)O)C(=O)N[C@@H](Cc1c[nH]c2ccccc12)C(N)=O (Ac-[dY][Aib]NTF[azaGly]L[Arg(Me)]W-NH2) | Active |  |  |  |  |  | 
2 |  | 22 | 40 |  | CNC(=N)NCCC[C@H](NC(=O)[C@H](CC(C)C)NC(=O)NNC(=O)[C@H](Cc1ccccc1)NC(=O)[C@@H](NC(=O)[C@H](CC(N)=O)NC(=O)[C@@H](CCC(=O)O)NC(=O)[C@@H](Cc1ccc(O)cc1)NC(C)=O)[C@@H](C)O)C(=O)N[C@@H](Cc1c[nH]c2ccccc12)C(N)=O |  | Active |  |  |  |  | 
3 |  | 3.6 | 18 |  | CNC(=N)NCCC[C@H](NC(=O)[C@H](CC(C)C)NC(=O)NNC(=O)[C@H](Cc1ccccc1)NC(=O)[C@@H](NC(=O)[C@H](CC(N)=O)NC(=O)[C@@H](CCCCN)NC(=O)[C@@H](Cc1ccc(O)cc1)NC(C)=O)[C@@H](C)O)C(=O)N[C@@H](Cc1c[nH]c2ccccc12)C(N)=O |  | Active |  |  |  |  | 
4 | Soluble | 0.43 | 7.1 |  | CNC(=N)NCCC[C@H](NC(=O)[C@H](CC(C)C)NC(=O)NNC(=O)[C@H](Cc1cccc(F)c1)NC(=O)[C@@H](NC(=O)[C@H](CC(N)=O)NC(=O)[C@H](CCCCN)NC(=O)[C@@H](Cc1ccc(O)cc1)NC(C)=O)[C@@H](C)O)C(=O)N[C@@H](Cc1c[nH]c2ccccc12)C(N)=O (Ac-[dY]KNT[Phe(3-F)][azaGly]L[Arg(Me)]W-NH2) |  |  |  |  |  |  | 
5 | Soluble |  |  | 100 | CNC(=N)NCCC[C@H](NC(=O)[C@H](CC(C)C)NC(=O)NNC(=O)[C@H](Cc1ccccc1)NC(=O)[C@@H](NC(=O)[C@H](CC(N)=O)NC(=O)[C@@H](Cc1c[nH]c2ccccc12)NC(=O)[C@@H](Cc1ccc(O)cc1)NC(C)=O)[C@@H](C)O)C(=O)N[C@@H](Cc1c[nH]c2ccccc12)C(N)=O |  | Active | Active | Active | Active | 34.8 | 100

— ChEMBL document CHEMBL3860048 (J Med Chem, 2016)
